Test system: L1210
Assay: Cytotoxicity was determined in vitro in murine leukemia L1210 Cells
Format: functional
Settings: Mus musculus, read-out: ID50 (the source's name)
Method in brief: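 Growth inhibition of murine leukemia L1210 cells cultured in vitro. Cells were exposed to the adducts for 48 h and then counted. ID50 is the drug concentration that cuts cell number by 50% relative to untreated control.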

Structure (SMILES)	IC50 [nM]
Cc1c2cc[n+](C)cc2c(C)c2c3c([nH]c12)C=CC(=O)[C@@]31O[C@@H]2[C@H](O1)[C@@H](CO)O[C@H]2n1cnc2c(O)nc(N)nc21	800
Cc1c2cc[n+](C)cc2c(C)c2c3c([nH]c12)C=CC(=O)[C@@]31O[C@@H]2[C@H](O1)[C@@H](CO)O[C@H]2n1ccc(=O)[nH]c1=O	> 3000
Cc1c2cc[n+](C)cc2c(C)c2c3c([nH]c12)C=CC(=O)[C@@]31O[C@@H]2[C@H](O1)[C@@H](COP(=O)(O)O)O[C@H]2n1cnc2c(O)nc(N)nc21	> 1000
Cc1c2cc[n+](C)cc2c(C)c2c3c([nH]c12)C=CC(=O)[C@@]31O[C@@H]2[C@H](O1)[C@@H](COP(=O)(O)O)O[C@H]2n1cnc2c(N)ncnc21	> 800
Cc1c2cc[n+](C)cc2c(C)c2c3c([nH]c12)C=CC(=O)[C@@]31O[C@@H]2[C@H](O1)[C@@H](CO)O[C@H]2n1cnc2c(N)ncnc21	800
Cc1c2cc[n+](C)cc2c(C)c2c3c([nH]c12)C=CC(=O)[C@@]31O[C@@H]2[C@H](O1)[C@@H](COP(=O)(O)O)O[C@H]2n1ccc(=O)[nH]c1=O	1100
Cc1c2cc[n+](C)cc2c(C)c2c3c([nH]c12)C=CC(=O)[C@@]31O[C@@H]2[C@H](O1)[C@@H](CO)O[C@H]2n1ncc(=O)[nH]c1=O	> 3000
Cc1c2cc[n+](C)cc2c(C)c2c3c([nH]c12)C=CC(=O)[C@@]31O[C@@H]2[C@H](O1)[C@@H](CO)O[C@H]2n1ccc(N)nc1=O	3000
Cc1c2cc[n+](C)cc2c(C)c2c3c([nH]c12)C=CC(=O)[C@@]31O[C@@H]2[C@H](O1)[C@@H](COP(=O)(O)O)O[C@H]2n1ccc(N)nc1=O	12800
O=c1cnn([C@@H]2O[C@H](CO)[C@@H](O)[C@H]2O)c(=O)[nH]1 [6-AZAURIDINE]	570
Cc1c2cc[n+](C)cc2c(C)c2c1[nH]c1ccc(O)cc12 [ELLIPTINIUM ACETATE]	120
Nc1nc2[nH]cnc2c(=S)[nH]1 [THIOGUANINE]	70
Nc1nc(=S)c2ncn([C@@H]3O[C@H](CO)[C@@H](O)[C@H]3O)c2[nH]1 [THIOGUANOSINE]	100

Source: ChEMBL document CHEMBL1123327, “Ribose as the preferential target for the oxidized form of elliptinium acetate in ribonucleos(t)ides. Biological activities of the resulting adducts” (1986)
